Assay results reported in ChEMBL document CHEMBL3421571, “N-Oxide derivatives of 3-(3-pyridyl)-2-phosphonopropanoic acids as potential inhibitors of Rab geranylgeranylation” (Bioorg Med Chem Lett, 2015).
The source made the active and inactive calls. No cut-off for these calls is given here.

Columns and labels:
RPMI-8226 [1] = experiment: Induction of apoptosis in human RPMI8226 cells assessed as increase in PARP cleavage at 20 uM incubated for 48 hrs by immunoblot method; type: functional, cell-based
Procedure, shortened: (§1)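 RPMI-8226 myeloma cells exposed 48 h to lovastatin (20 μM) or bisphosphonates (5 mM), untreated cells as reference. Whole-cell lysates made in RIPA buffer, membrane (detergent) fraction by Triton X-114 partitioning; immunoblotting with β-tubulin (lysate) or calnexin (detergent fraction) as loading controls. Rap1a antibody recognizes only unprenylated protein. Blots representative of two independent experiments.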

RPMI-8226 [2] = experiment: Induction of apoptosis in human RPMI8226 cells assessed as increase in caspase-3 cleavage at 20 uM incubated for 48 hrs by immunoblot method; type: functional, cell-based; procedure, shortened: as §1
[3] = molecular target: T1, Farnesyl pyrophosphate synthase (Homo sapiens, UniProt P14324); experiment: Inhibition of recombinant FDPS (unknown origin) assessed as decrease in […] level using GPP and [14C]IPP as substrate treated with enzyme for 10 mins prior to substrate challenge for 30 mins by liquid scintillation counting analysis
T1 sequence (P14324 whole entry): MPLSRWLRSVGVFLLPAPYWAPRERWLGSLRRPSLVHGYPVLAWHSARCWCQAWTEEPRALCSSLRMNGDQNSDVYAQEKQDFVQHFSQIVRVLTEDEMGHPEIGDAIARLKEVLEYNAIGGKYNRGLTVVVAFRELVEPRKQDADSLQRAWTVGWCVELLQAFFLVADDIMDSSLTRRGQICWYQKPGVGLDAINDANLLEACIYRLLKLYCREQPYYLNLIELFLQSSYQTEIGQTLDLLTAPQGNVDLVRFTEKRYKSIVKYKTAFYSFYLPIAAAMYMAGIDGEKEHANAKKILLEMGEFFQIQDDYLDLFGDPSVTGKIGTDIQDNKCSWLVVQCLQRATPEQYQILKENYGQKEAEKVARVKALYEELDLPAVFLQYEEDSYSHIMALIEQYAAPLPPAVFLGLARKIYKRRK

[4] = Inhibition of recombinant GGTase 2 (unknown origin) using recombinant Rab1A and [3H]GGPP as substrate after 20 mins in presence of recombinant REP-2 by liquid scintillation counting analysis; design: species or system Homo sapiens
[5] = molecular target: Geranylgeranyl transferase type I (Homo sapiens) (UniProt P49354+P53609); experiment: Inhibition of GGTase 1 in human RPMI8226 cells assessed as unmodified Rap1a accumulation at 5 mM incubated for 48 hrs by immunoblot method; type: cell-based; conditions: RPMI-8226; procedure, shortened: as §1
RPMI-8226 [6] = experiment: Inhibition of GGTase 2 in human RPMI8226 cells assessed as reduction in membrane bound Rab6 protein at 5 mM incubated for 48 hrs by immunoblot method; type: cell-based; procedure, shortened: as §1
RPMI-8226 [7] = experiment: Induction of apoptosis in human RPMI8226 cells assessed as increase in PARP cleavage at 5 mM incubated for 48 hrs by immunoblot method; type: functional, cell-based; procedure, shortened: as §1
RPMI-8226 [8] = experiment: Induction of apoptosis in human RPMI8226 cells assessed as increase in caspase-3 cleavage at 5 mM incubated for 48 hrs by immunoblot method; type: functional, cell-based; procedure, shortened: as §1
RPMI-8226 [9] = experiment: Induction of endoplasmic reticulum stress in human RPMI8226 cells assessed as increase in calnexin cleavage at 5 mM incubated for 48 hrs by immunoblot method; type: functional, cell-based
RPMI-8226 [10] = experiment: Inhibition of GGTase 2 in human RPMI8226 cells assessed as disruption of monoclonal protein trafficking by measuring accumulation of intracellular lambda light chain at 5 mM incubated for 48 hrs by ELISA; type: cell-based
Procedure, shortened: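 RPMI-8226 cells treated 48 h with lovastatin (20 μM) or bisphosphonates (5 mM); intracellular lambda light chain quantified by ELISA, expressed as percentage of untreated control (mean + SD, n=3); unpaired two-tailed t-test against untreated cells.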

SMILES	Activity (RPMI-8226 [1])	Activity (RPMI-8226 [2])	IC50 [3] [µM]	IC50 [4] [µM]	inhibition [5]	inhibition (RPMI-8226 [6])	Activity (RPMI-8226 [7])	Activity (RPMI-8226 [8])	Activity (RPMI-8226 [9])	inhibition (RPMI-8226 [10])
CC[C@H](C)C(=O)O[C@H]1C[C@@H](C)C=C2C=C[C@H](C)[C@H](CC[C@@H]3C[C@@H](O)CC(=O)O3)[C@H]21	Active	Active								
O=C(O)C(Cc1cccnc1)P(=O)(O)O (stereo unspecified)			1000	1100	inactive	Active	Active	Active	Active	inactive
O=C(O)C(O)(Cc1ccc[n+]([O-])c1)P(=O)(O)O (stereo unspecified)			2000	1800	inactive	Active				Active
O=C(O)C(O)(Cc1cccnc1)P(=O)(O)O (stereo unspecified)			200	700	inactive	Active	Active	Active	Active	Active
O=C(O)C(Cc1ccc[n+]([O-])c1)P(=O)(O)O (stereo unspecified)			> 2000	800	inactive	inactive	Active	Active	Active	inactive
